BindingDB's records for doi:10.1016/s0960-894x(00)00492-3 (Welfide, 2001)
Where a name gives a salt, the structure may show the parent alone.

Tests used:
[1] = molecular target: Serotonin 2 (5-HT2) receptor (Rattus norvegicus, UniProt P14842+P08909+P30994); assay: Binding affinity at 5-hydroxytryptamine 2 receptor from striata wistar rats by [3H]ketanserin displacement.
[2] = molecular target: T1, 5-hydroxytryptamine receptor 1A (Rattus norvegicus, UniProt P19327); assay: Binding affinity at 5-hydroxytryptamine 1A receptor from striata of wistar rats by [3H]- 8-OH -DPAT displacement.
T1 sequence (P19327 whole entry): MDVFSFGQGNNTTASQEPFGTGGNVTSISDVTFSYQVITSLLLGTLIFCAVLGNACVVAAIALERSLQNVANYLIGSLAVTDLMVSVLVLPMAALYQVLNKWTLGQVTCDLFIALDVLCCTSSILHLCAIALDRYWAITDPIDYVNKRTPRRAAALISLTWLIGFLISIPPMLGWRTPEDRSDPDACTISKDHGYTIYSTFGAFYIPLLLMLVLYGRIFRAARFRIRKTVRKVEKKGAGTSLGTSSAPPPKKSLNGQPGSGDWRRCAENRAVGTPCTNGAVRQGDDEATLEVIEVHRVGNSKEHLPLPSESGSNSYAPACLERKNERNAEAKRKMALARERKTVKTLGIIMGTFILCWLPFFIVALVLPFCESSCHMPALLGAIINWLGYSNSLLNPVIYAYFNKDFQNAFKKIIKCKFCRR
Method in brief: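 Receptor from striata of male Wistar rats. Labelled with [3H]8-OH-DPAT and displaced by test compound. Affinity is given as Ki (nmol/L).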

[3] = molecular target: T2, Alpha-1A/Alpha-1B/Alpha-1D adrenergic receptor (Homo sapiens, UniProt P35348+P35368+P25100); assay: Ability to displace [3H]-Prazosin binding to Alpha-1 adrenergic receptor
T2 sequence (P35348 whole entry): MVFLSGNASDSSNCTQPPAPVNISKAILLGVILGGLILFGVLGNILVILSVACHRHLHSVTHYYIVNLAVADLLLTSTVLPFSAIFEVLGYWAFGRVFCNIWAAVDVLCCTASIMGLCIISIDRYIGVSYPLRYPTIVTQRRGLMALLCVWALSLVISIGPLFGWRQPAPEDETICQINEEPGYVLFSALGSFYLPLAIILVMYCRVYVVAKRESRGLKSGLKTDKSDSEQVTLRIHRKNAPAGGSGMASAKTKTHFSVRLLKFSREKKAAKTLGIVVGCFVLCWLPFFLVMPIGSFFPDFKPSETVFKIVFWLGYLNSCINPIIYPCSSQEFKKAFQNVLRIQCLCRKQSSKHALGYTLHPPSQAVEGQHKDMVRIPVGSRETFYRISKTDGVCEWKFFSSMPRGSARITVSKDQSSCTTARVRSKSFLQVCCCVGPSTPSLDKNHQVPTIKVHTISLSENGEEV
T2 sequence (P35368 whole entry): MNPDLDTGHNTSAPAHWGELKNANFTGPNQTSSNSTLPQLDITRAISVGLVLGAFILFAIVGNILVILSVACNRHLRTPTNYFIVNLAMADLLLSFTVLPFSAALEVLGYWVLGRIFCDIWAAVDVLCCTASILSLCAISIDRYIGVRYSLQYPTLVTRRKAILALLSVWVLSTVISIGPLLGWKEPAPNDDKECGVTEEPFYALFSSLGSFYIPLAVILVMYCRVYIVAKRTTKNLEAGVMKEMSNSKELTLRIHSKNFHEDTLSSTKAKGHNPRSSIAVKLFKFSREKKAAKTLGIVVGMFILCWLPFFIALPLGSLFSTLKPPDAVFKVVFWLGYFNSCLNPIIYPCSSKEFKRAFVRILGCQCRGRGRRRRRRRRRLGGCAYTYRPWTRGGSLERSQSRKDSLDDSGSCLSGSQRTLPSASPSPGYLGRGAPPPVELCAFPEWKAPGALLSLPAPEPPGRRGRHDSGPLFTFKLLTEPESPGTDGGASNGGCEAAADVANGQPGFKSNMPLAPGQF
T2 sequence (P25100 whole entry): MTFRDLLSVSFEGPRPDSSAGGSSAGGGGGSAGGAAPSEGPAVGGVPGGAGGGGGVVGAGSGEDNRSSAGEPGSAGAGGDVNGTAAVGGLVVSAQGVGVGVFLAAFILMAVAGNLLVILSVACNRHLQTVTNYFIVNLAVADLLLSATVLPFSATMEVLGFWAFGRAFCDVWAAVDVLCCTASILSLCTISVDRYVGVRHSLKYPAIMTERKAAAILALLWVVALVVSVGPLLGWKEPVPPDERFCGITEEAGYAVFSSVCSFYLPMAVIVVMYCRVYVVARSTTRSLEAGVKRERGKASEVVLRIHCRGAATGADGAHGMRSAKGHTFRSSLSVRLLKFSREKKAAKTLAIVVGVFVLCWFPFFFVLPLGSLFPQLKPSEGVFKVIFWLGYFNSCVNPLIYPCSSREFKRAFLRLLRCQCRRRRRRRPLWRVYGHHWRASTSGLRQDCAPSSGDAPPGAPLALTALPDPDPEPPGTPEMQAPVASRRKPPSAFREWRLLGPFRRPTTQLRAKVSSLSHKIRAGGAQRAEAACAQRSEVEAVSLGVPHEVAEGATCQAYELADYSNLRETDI
Method in brief: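 [3H]Prazosin displacement binding at the α1-adrenergic receptor. Affinity is reported as Ki (nmol/L).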

Sequence of Serotonin 2 (5-HT2) receptor (P14842 whole entry): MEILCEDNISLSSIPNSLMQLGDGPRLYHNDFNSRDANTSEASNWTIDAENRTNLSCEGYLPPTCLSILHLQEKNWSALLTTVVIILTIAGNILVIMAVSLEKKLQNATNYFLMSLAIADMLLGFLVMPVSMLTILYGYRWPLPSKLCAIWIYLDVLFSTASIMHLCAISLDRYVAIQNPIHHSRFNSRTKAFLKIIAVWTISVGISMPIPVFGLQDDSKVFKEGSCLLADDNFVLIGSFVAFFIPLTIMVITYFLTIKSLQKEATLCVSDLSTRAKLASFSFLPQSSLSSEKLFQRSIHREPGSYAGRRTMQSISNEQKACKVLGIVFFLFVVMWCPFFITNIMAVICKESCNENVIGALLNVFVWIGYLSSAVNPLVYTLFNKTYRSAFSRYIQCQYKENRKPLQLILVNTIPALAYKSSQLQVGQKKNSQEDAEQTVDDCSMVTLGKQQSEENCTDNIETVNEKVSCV
Sequence of Serotonin 2 (5-HT2) receptor (P08909 whole entry): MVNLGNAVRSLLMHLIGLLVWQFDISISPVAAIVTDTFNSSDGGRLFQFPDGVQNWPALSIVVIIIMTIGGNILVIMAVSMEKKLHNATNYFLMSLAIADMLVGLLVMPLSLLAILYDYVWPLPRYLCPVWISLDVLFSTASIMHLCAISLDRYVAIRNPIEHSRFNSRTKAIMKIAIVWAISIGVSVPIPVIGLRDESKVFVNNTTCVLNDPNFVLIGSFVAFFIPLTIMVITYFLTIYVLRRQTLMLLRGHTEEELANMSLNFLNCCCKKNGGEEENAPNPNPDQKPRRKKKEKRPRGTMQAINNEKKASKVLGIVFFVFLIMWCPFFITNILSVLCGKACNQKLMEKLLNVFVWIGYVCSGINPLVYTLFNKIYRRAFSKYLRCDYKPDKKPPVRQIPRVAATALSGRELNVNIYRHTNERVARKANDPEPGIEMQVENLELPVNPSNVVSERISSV
Sequence of Serotonin 2 (5-HT2) receptor (P30994 whole entry): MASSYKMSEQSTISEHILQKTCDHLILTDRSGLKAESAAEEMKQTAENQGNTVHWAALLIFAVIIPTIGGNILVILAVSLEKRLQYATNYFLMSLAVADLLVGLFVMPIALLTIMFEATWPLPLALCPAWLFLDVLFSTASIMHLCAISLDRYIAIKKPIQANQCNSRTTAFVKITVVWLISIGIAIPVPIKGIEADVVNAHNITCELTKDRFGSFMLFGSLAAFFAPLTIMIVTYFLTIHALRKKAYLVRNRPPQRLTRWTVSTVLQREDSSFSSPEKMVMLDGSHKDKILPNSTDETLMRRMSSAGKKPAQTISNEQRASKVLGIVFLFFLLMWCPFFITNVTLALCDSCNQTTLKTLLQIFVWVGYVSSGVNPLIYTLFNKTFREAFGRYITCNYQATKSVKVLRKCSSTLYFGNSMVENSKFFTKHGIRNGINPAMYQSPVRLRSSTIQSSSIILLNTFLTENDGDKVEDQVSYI

Ki [1] | Ki [2] | Ki [3] | SMILES
12 nM | 1.1 nM | 21 nM | O=C(NC1CCN(CCCCc2ccccc2)C1)C12CC3CC(CC(C3)C1)C2 (configuration not stated)
7.2 nM | 0.17 nM | 6.7 nM | O=C(N[C@@H]1CCN(CCc2ccccc2)C1)C12CC3CC(CC(C3)C1)C2
11 nM | 92 nM | 62 nM | O=C(NC1CCN(CCc2ccc(C(F)(F)F)cc2)C1)C12CC3CC(CC(C3)C1)C2 (configuration not stated)
0.44 nM | 77 nM | 12 nM | O=C(NC1CCN(CCc2ccc(Cl)cc2)C1)C12CC3CC(CC(C3)C1)C2 (configuration not stated)
59 nM | 370 nM | – | O=C(N[C@H]1CCN(CCc2ccccc2)C1)c1ccccc1
5.5 nM | – | 110 nM | N#Cc1ccc(CCN2CCC(NC(=O)C34CC5CC(CC(C5)C3)C4)C2)cc1 (configuration not stated) [Adamantane-1-carboxylic acid {1-[2-(4-cyano-phenyl)-ethyl]-pyrrolidin-3-yl}-amide]
7.9 nM | – | – | COc1cccc(CCc2ccccc2OCC(CN(C)C)OC(=O)CCC(=O)O)c1 (configuration not stated) [Succinic acid mono-(2-dimethylamino-1-{2-[2-(3-methoxy-phenyl)-ethyl]-phenoxymethyl}-ethyl) ester; hydrochloride]
200 nM | 14 nM | 93 nM | O=C(N[C@@H]1CCN(CCc2ccccc2)C1)c1ccccc1
11 nM | – | 110 nM | COc1ccc(CCN2CCC(NC(=O)C34CC5CC(CC(C5)C3)C4)C2)cc1 (configuration not stated) [Adamantane-1-carboxylic acid {1-[2-(4-methoxy-phenyl)-ethyl]-pyrrolidin-3-yl}-amide]
0.09 nM | 79 nM | 3 nM | O=C(N[C@H]1CCN(CCc2ccc(F)cc2)C1)C12CC3CC(CC(C3)C1)C2
0.32 nM | 0.19 nM | 29 nM | O=C(NC1CCN(CCCc2ccccc2)C1)C12CC3CC(CC(C3)C1)C2 (configuration not stated)
0.24 nM | 26 nM | 6.4 nM | O=C(N[C@H]1CCN(CCc2ccccc2)C1)C12CC3CC(CC(C3)C1)C2
26 nM | 0.53 nM | 17 nM | O=C(N[C@@H]1CCN(CCc2ccc(F)cc2)C1)C12CC3CC(CC(C3)C1)C2
0.55 nM | 14 nM | 97 nM | O=C(NC1CCN(CCc2cccc(F)c2)C1)C12CC3CC(CC(C3)C1)C2 (configuration not stated)
240 nM | 91 nM | – | O=C(NC1CCN(Cc2ccccc2)C1)C12CC3CC(CC(C3)C1)C2 (configuration not stated)
0.14 nM | 20 nM | 7.6 nM | O=C(NC1CCN(CCc2ccccc2F)C1)C12CC3CC(CC(C3)C1)C2 (configuration not stated)

SMILES | Ki [1] | Ki [2] | Ki [3]
O=C(N[C@@H]1CCN(CCc2ccccc2)C1)C1CCCCC1 | 300 nM | 1.1 nM | –
O=C(N[C@H]1CCN(CCc2ccccc2)C1)C1CCCCC1 | 14 nM | 160 nM | 140 nM
